Data as given in ChEMBL document CHEMBL1153726, “Synthesis and anticancer activity of sclerophytin-inspired hydroisobenzofurans” (Bioorg Med Chem Lett, 2009).

How the values were obtained:
Assay type in all cases: functional
[1] = test system: OVCAR-4; experiment: Growth inhibition of human OVCAR4 cells after 96 hrs by MTT assay; settings: OVCAR-4, 96 h
Method in brief: (§1)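 Tested in the NCI 60-cell-line panel in five-dose format; GI50 and LC50 values reported for each cell line.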

[2] = test system: SW-620; experiment: Growth inhibition of human SW620 cells at 10 uM after 96 hrs by MTT assay; design: scale not given: the % may be the effect or the level left
[3] = test system: IGROV-1; experiment: Growth inhibition of human IGROV1 cells at 1 uM after 96 hrs by MTT assay; design: scale not given: the % may be the effect or the level left
[4] = test system: NCI-H226; experiment: Growth inhibition of human NCI-H226 cells at 100 nM after 96 hrs by MTT assay; design: scale not given: the % may be the effect or the level left
[5] = test system: NCI-H226; experiment: Growth inhibition of human NCI-H226 cells at 1 uM after 96 hrs by MTT assay; design: scale not given: the % may be the effect or the level left
[6] = test system: DU-145; experiment: Growth inhibition of human DU145 cells at 10 nM after 96 hrs by MTT assay; design: scale not given: the % may be the effect or the level left
[7] = test system: IGROV-1; experiment: Growth inhibition of human IGROV1 cells at 10 uM after 96 hrs by MTT assay; design: scale not given: the % may be the effect or the level left
[8] = test system: OVCAR-8; experiment: Growth inhibition of human OVCAR8 cells at 100 nM after 96 hrs by MTT assay; design: scale not given: the % may be the effect or the level left
[9] = test system: HOP-62; experiment: Growth inhibition of human HOP62 cells at 1 nM after 96 hrs by MTT assay; design: scale not given: the % may be the effect or the level left
[10] = test system: HCC 2998; experiment: Growth inhibition of human HCC2998 cells at 1 uM after 96 hrs by MTT assay; design: scale not given: the % may be the effect or the level left
[11] = test system: TK-10; experiment: Growth inhibition of human TK10 cells at 10 uM after 96 hrs by MTT assay; design: scale not given: the % may be the effect or the level left
[12] = test system: A549; experiment: Growth inhibition of human A549 cells at 10 uM after 96 hrs by MTT assay; design: scale not given: the % may be the effect or the level left
[13] = test system: SK-MEL-5; experiment: Growth inhibition of human SK-MEL-5 cells at 100 nM after 96 hrs by MTT assay; design: scale not given: the % may be the effect or the level left
[14] = test system: OVCAR-8; experiment: Growth inhibition of human OVCAR8 cells after 96 hrs by MTT assay; settings: OVCAR-8, 96 h; method in brief: as §1
[15] = test system: A549; experiment: Growth inhibition of human A549 cells at 1 nM after 96 hrs by MTT assay; design: scale not given: the % may be the effect or the level left
[16] = test system: NCI-H522; experiment: Growth inhibition of human NCI-H522 cells at 10 uM after 96 hrs by MTT assay; design: scale not given: the % may be the effect or the level left
[17] = test system: SF-295; experiment: Growth inhibition of human SF295 cells at 10 uM after 96 hrs by MTT assay; design: scale not given: the % may be the effect or the level left
[18] = test system: NCI-H226; experiment: Growth inhibition of human NCI-H226 cells after 96 hrs by MTT assay; settings: NCI-H226, 96 h
Method in brief: (§2)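 Run in the NCI 60 human tumour cell line panel as a five-dose assay. GI50 and LC50 were reported for each cell line.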

[19] = test system: SF-539; experiment: Growth inhibition of human SF539 cells after 96 hrs by MTT assay; settings: SF-539, 96 h; method in brief: as §1
[20] = test system: NCI-H460; experiment: Growth inhibition of human NCI-H460 cells after 96 hrs by MTT assay; settings: NCI-H460, 96 h; method in brief: as §2
[21] = test system: UACC-257; experiment: Growth inhibition of human UACC257 cells after 96 hrs by MTT assay; settings: UACC-257, 96 h; method in brief: as §1
[22] = test system: SK-MEL-2; experiment: Growth inhibition of human SK-MEL-2 cells at 1 nM after 96 hrs by MTT assay; design: scale not given: the % may be the effect or the level left
[23] = test system: SF-295; experiment: Growth inhibition of human SF295 cells at 100 nM after 96 hrs by MTT assay; design: scale not given: the % may be the effect or the level left
[24] = test system: UACC-257; experiment: Growth inhibition of human UACC257 cells at 1 uM after 96 hrs by MTT assay; design: scale not given: the % may be the effect or the level left
[25] = test system: TK-10; experiment: Growth inhibition of human TK10 cells at 100 nM after 96 hrs by MTT assay; design: scale not given: the % may be the effect or the level left
[26] = test system: NCI-H322M; experiment: Growth inhibition of human NCI-H322M cells at 1 uM after 96 hrs by MTT assay; design: scale not given: the % may be the effect or the level left
[27] = test system: 786-0; experiment: Growth inhibition of human 786-0 cells after 96 hrs by MTT assay; settings: 786-0, 96 h
[28] = test system: SW-620; experiment: Growth inhibition of human SW620 cells at 100 nM after 96 hrs by MTT assay; design: scale not given: the % may be the effect or the level left
[29] = test system: HCT-116; experiment: Growth inhibition of human HCT116 cells at 10 uM after 96 hrs by MTT assay; design: scale not given: the % may be the effect or the level left
[30] = test system: IGROV-1; experiment: Growth inhibition of human IGROV1 cells at 10 nM after 96 hrs by MTT assay; design: scale not given: the % may be the effect or the level left
[31] = test system: ACHN; experiment: Growth inhibition of human ACHN cells at 1 nM after 96 hrs by MTT assay; design: scale not given: the % may be the effect or the level left
[32] = test system: HCT-15; experiment: Growth inhibition of human HCT15 cells at 10 uM after 96 hrs by MTT assay; design: scale not given: the % may be the effect or the level left
[33] = test system: T47D; experiment: Growth inhibition of human T47D cells at 10 uM after 96 hrs by MTT assay; design: scale not given: the % may be the effect or the level left
[34] = test system: UACC-62; experiment: Growth inhibition of human UACC62 cells at 10 nM after 96 hrs by MTT assay; design: scale not given: the % may be the effect or the level left
[35] = test system: SR; experiment: Growth inhibition of human SR cells at 1 nM after 96 hrs by MTT assay; design: scale not given: the % may be the effect or the level left
[36] = test system: COLO 205; experiment: Growth inhibition of human COLO205 cells after 96 hrs by MTT assay; settings: COLO 205, 96 h
[37] = test system: LOX IMVI; experiment: Growth inhibition of human LOXIMVI cells at 10 nM after 96 hrs by MTT assay; design: scale not given: the % may be the effect or the level left
[38] = test system: BT-549; experiment: Growth inhibition of human BT549 cells at 1 uM after 96 hrs by MTT assay; design: scale not given: the % may be the effect or the level left
[39] = test system: DU-145; experiment: Growth inhibition of human DU145 cells at 1 nM after 96 hrs by MTT assay; design: scale not given: the % may be the effect or the level left
[40] = read-out: LC50 (the source's name)
[41] = read-out: Log10GI50 (converted)
[42] = read-out: Log10LC50 (converted)

`C=C(C)[C@H]1CC=C(C)C2=CO[C@@H](c3ccccc3F)[C@@H]21` showed a GI50 ([1]; read-out: GI50) of 4.1 µM, a CC50 [1, 40] of 86.6 µM and a GI50 [1, 41] of 4.07 µM. For the same compound, the CC50 [1, 42] was 87.1 µM, the TGI ([1]; read-out: Log10TGI (converted)) was 24 µM and the TGI ([1]; read-out: TGI) was 23.7 µM. It also gave an Activity [2] of 101.12%, an Activity [3] of 56% and an Activity [4] of 75%. The Activity [5] was 32%, the Activity [6] was 84% and the Activity [7] was 65.74%. It also gave an Activity [8] of 93%, an Activity [9] of 95% and an Activity [10] of 39%. The Activity [11] was 113.66%, the Activity [12] was 71.63% and the Activity [13] was 69%. For the same compound, the GI50 ([14]; read-out: GI50) was 11.9 µM, the CC50 [14, 40] was 79 µM and the GI50 [14, 41] was 11.7 µM. For the same compound, the CC50 [14, 42] was 79.4 µM, the TGI ([14]; read-out: Log10TGI (converted)) was 30.9 µM and the TGI ([14]; read-out: TGI) was 30.6 µM. The Activity [15] was 93%, the Activity [16] was 58.36% and the Activity [17] was 85.19%. For the same compound, the GI50 ([18]; read-out: GI50) was 3.82 µM, the CC50 [18, 40] was 50.6 µM and the GI50 [18, 41] was 3.8 µM. The CC50 [18, 42] was 50.1 µM, the TGI ([18]; read-out: Log10TGI (converted)) was 19.1 µM and the TGI ([18]; read-out: TGI) was 18.9 µM. It also gave a GI50 ([19]; read-out: GI50) of 6.82 µM, a CC50 [19, 40] of 44.8 µM and a GI50 [19, 41] of 6.76 µM. It also gave a CC50 [19, 42] of 44.7 µM, a TGI ([19]; read-out: Log10TGI (converted)) of 20 µM and a TGI ([19]; read-out: TGI) of 20 µM. It also gave a GI50 ([20]; read-out: GI50) of 4.24 µM, a CC50 [20, 40] of 43.4 µM and a GI50 [20, 41] of 4.27 µM. The CC50 [20, 42] was 43.7 µM, the TGI ([20]; read-out: Log10TGI (converted)) was 17.4 µM and the TGI ([20]; read-out: TGI) was 17.5 µM. The GI50 ([21]; read-out: GI50) was 6.71 µM, the CC50 [21, 40] was 50.9 µM and the GI50 [21, 41] was 6.76 µM. For the same compound, the CC50 [21, 42] was 51.3 µM, the TGI ([21]; read-out: Log10TGI (converted)) was 21.4 µM and the TGI ([21]; read-out: TGI) was 21.3 µM. It also gave an Activity [22] of 88%, an Activity [23] of 88% and an Activity [24] of 44%. For the same compound, the Activity [25] was 92%, the Activity [26] was 49% and the GI50 ([27]; read-out: GI50) was 8.73 µM. It also gave a CC50 [27, 40] of 48.1 µM, a GI50 [27, 41] of 8.71 µM and a CC50 [27, 42] of 47.9 µM. For the same compound, the TGI ([27]; read-out: Log10TGI (converted)) was 21.4 µM, the TGI ([27]; read-out: TGI) was 21.5 µM and the Activity [28] was 101%. For the same compound, the Activity [29] was 71.81%, the Activity [30] was 85% and the Activity [31] was 96%. For the same compound, the Activity [32] was 103.41%, the Activity [33] was 56.11% and the Activity [34] was 81%. The Activity [35] was 83%, the GI50 ([36]; read-out: GI50) was 9.77 µM and the CC50 [36, 40] was 46.3 µM. For the same compound, the GI50 [36, 41] was 9.77 µM, the CC50 [36, 42] was 46.8 µM and the TGI ([36]; read-out: Log10TGI (converted)) was 21.4 µM. The TGI ([36]; read-out: TGI) was 21.5 µM, the Activity [37] was 91% and the Activity [38] was -6%. For the same compound, the Activity [39] was 88%.
